In the library only some 5.3% were active in any assay of this set; here they are far more common.
PLK1 kinase inh: blocks human PLK1 kinase activity; recombinant PLK1 kinase, TR-FRET peptide phosphorylation; inhibition, % at 10 µM; 97,000 tested, 0.53% active; AID 619;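 active = inhibition of 50% or more in the single-concentration screen; inactive = inhibition below 50%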
Target sequence (P53350 whole entry, looked up): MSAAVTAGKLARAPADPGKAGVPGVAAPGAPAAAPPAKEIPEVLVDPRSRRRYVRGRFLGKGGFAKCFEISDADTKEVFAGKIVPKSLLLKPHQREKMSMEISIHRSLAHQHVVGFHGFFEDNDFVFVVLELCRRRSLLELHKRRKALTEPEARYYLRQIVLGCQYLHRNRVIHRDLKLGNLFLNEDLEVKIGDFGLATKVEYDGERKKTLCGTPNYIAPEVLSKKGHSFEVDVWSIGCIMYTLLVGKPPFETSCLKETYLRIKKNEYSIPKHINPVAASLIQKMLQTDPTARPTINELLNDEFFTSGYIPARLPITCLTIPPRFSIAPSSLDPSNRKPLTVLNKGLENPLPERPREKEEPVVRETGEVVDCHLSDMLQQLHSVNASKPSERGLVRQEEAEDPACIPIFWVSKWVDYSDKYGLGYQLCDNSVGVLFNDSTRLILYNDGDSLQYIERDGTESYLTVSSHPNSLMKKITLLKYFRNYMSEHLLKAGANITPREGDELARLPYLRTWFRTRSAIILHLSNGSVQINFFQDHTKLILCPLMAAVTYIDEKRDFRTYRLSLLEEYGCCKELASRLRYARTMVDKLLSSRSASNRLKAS
PLK1 PBD inh: inhibitors of human Plk1 polo box domain binding; P53350; Plk1 PBD phosphopeptide binding, fluorescence polarization; inhibition, %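 (tested at about 20 µM)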; 97,000 tested, 0.13% active; AID 693; in the data active = inhibition above about 34%, passing the limit was not always enough
FAK blocker: inhibitors of human focal adhesion kinase; inhibition, %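 (tested at 7 µM)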; biochemical FAK kinase activity assay; Q05397; 97,000 tested, 0.84% active; AID 727
Cav32 inh: blocks human Cav3.2 T-type calcium channel; Cav3.2-expressing cells, Fluo-4 calcium fluorescence FDSS; active compounds read low; B-score at 10 µM; 100,000 tested, 4% active;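 active = single-dose well whose peak fluorescence ratio is a statistical outlier from its plate by either plate-standardised score or position-corrected B-score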
Rev-RRE block: disrupts HIV-1 Rev binding to RRE RNA; P05866; Rev peptide-RRE RNA binding, FRET; inhibition, % at 8 µM; 97,000 tested, 0.79% active;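 active = inhibition above the screen-wide mean plus 3 SD, cut at about 35% in these data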
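System: Cy5-labelled duplex RRE RNA binding fluorescein-labelled HIV Rev peptide; Signal: fluorescein-to-Cy5 FRET, 480 nm excitation; Also added: labelled Rev peptide; Compound: one concentration, 8 µM nominal; Buffer or medium: HEPES pH 7.5 salt buffer with EDTA; Read-out: % inhibition of FRET ratio versus controls; Schedule: 5 min preincubation and 15 min binding, 25 °C.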
EphB4 antag: EphB4-ephrin-B2 interaction antagonism. EphB4 LBD / TNYL-RAW-Alexa532 peptide, fluorescence polarization. 97,000 tested, 0.15% active. P54760. AID 720. inhibition, % at 7 µM;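 active = inhibition above the screen-wide mean inhibition plus 3 SD, cut at about 15% in these data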
FAK inh confirm: FAK (human) inhibition confirmed | shares compounds with FAK blocker | FAK kinase biochemical inhibition assay | inhibition, % at 7 µM | 750 tested, 28% active
A number is an active result; - = inactive; . = no result given. Cut-off read from the data, not from the text of the source, unless noted: active = inhibition above about 19%; inactive = the rest.

SMILES	PLK1 kinase inh	PLK1 PBD inh	FAK blocker	Cav32 inh	Rev-RRE block	EphB4 antag	FAK inh confirm
Cn1ncc2c(=O)n(CC(=O)NC34CC5CC(CC(C5)C3)C4)cnc21	-	-	-	-	-	-	.
CCn1c(SCC(=O)Nc2ccc3c(c2)c2ccccc2n3CC)nnc1-c1ccco1	-	-	30	.	-	-	-
CCN(CC)CCCOc1nc(C)nc2c1oc1ccccc12	-	-	18.9	-	-	-	-
Nc1ccc(-n2cnc3cc([N+](=O)[O-])ccc32)cc1	-	-	25.5	-	-	-	-
CCOC(=O)c1sc2ncn(C(C)C(=O)OC)c(=O)c2c1C (centres undefined)	-	-	-	-	-	-	.
Cc1cc(N2C(=O)C3CC=CC(C)C3C2=O)no1 (centres undefined)	-	-	-	-	-	-	.
COc1ccccc1N(C(=O)CNS(=O)(=O)c1ccccc1)C(C(=O)NCc1ccco1)C(C)C (centres undefined)	-	-	-	-	-	-	.
CCOC(=O)c1cc2sc(C)cc2n1CC(=O)N(CC)CC	-	-	30.5	-	-	-	-
C=CCn1c(P(=O)(O)c2ccccc2)nc2ccccc21	-	-	34.7	-	-	-	23.6
Cc1ccc2c(c1)cc1c(=O)[nH]ncn12	-	-	37	.	-	-	-
CC(=O)Nc1ccc(SCC(=O)c2cc(C)n(Cc3cccs3)c2C)cc1	-	-	-	-	-	-	.
O=C(ONc1ccc(N=NC(=O)c2ccccc2O)cc1)c1ccccc1	-	-	79.9	-4.51	-	-	21.8
CCOC(=O)C1CCN(C(C)=C2C(=O)c3ccccc3C2=O)CC1	-	-	-	-	-	-	.
CCCC(=O)NC(Nc1cc(C(F)(F)F)ccc1Cl)C(Cl)(Cl)Cl (centres undefined)	-	-	-	-	-	-	.
Cn1c(SCC(=O)N2CCCCCC2)nc2c([nH]c3ccccc32)c1=O	-	-	-	-	-	-	.
Cc1cc(C(=O)Nc2c(C)n(C)n(-c3ccccc3)c2=O)c2ccccc2n1	-	-	-	-	-	-	.
CN(C)c1cc2c(c(N(C)C)c1)C(=O)c1ccccc1C2=O	-	-	49	-	-	-	24
Cc1cc(C)n2c(SC/C(O)=C(\C#N)c3nc4ccccc4[nH]3)nnc2n1	-	-	22	-	-	-	-
FC(F)(F)C1=CC(c2ccc(Br)cc2)=NCCN1	-	-	-	-	-	-	.
O=C(CSc1nnc(COc2ccccc2Cl)o1)NC(=O)NC1CCCC1	-	-	23	-	-	-	-
COC(=O)c1ccc(C2/C(=C(/O)c3ccc(OC)cc3)C(=O)C(=O)N2c2cc(C)on2)cc1 (centres undefined)	-	-	-	-	-	-	.
COC(=O)COc1ccc(S(=O)(=O)NC2CCCCCC2)cc1	-	-	-	-	-	-	.
O=c1[nH]c(Nc2ccc(F)cc2)cc2ccccc12	-	-	36	-	47	-	-
CCc1c(C)nc(SCC(=O)c2cccs2)c(C#N)c1C	-	-	30	-	-	-	26
Cc1cc2n(c1)CCn1c(C)ccc1-2	-	-	22.9	-	45.7	-	-
SMILES	PLK1 kinase inh	PLK1 PBD inh	FAK blocker	Cav32 inh	Rev-RRE block	EphB4 antag	FAK inh confirm
COc1cccc(CNC(=O)C2CCCN(S(=O)(=O)c3c(C)[nH]c(=O)[nH]c3=O)C2)c1 (centres undefined)	-	-	-	-	-	-	.
Cn1c(SCC(=O)N2CCCCC2)nc2c([nH]c3ccccc32)c1=O	-	-	24	-	-	-	-
O=C(c1ccco1)[C@@H]1[C@@H]2C(=O)N(c3ccc(F)cc3)C(=O)[C@@H]2C2c3ccccc3C=CN21 (some centres undefined)	-	-	35	-	42	-	-
O=C(CSCC(=O)NC1CC1)Nc1ccc2ccccc2c1	-	-	-	-	-	-	.
CCOc1cccc(CNc2ccc(O)cc2)c1OCc1ccc(Cl)cc1Cl	-	-	29.1	.	-	-	-
Cc1cccn2c(/C=N/OCc3ccc(F)cc3)c(-c3ccc(Cl)cc3)nc12	-	-	-	.	-	-	.
CC(C)(C)C1CCC2(CC1)CC(=O)c1ccccc1O2 (centres undefined)	.	.	.	-	.	.	.
Cc1nnc(NCc2ccncc2)c2ccccc12	-	-	23	-	-	-	-
O=C(c1ccco1)[C@@H]1[C@@H]2C(=O)N(c3ccc(Br)cc3)C(=O)[C@@H]2C2c3ccccc3C=CN21 (some centres undefined)	-	-	19	-	41	-	-
CC(C)(C)n1nc(-c2ccc(F)cc2)c2c(N)ncnc21	-	-	32.0	-	-	-	-
O=[N+]([O-])c1ccccc1N/N=C/c1c[nH]c2ccccc12	-	-	-	-	-	-	.
Cn1c(/C=N/c2nc3ccccc3[nH]2)nc2ccccc21	-	-	-	-	-	-	.
CCN(CCO)c1nc(SC)nc2c1sc1nc(-c3ccco3)c3c(c12)CCC3	-	-	72.3	-	-	-	-
C#Cc1ccc([C@@H]2C=C(C(=O)N3CCOCC3)O[C@H](OCC)[C@H]2CCCO)cc1	.	.	.	-	.	.	.
COc1ccccc1-c1noc(-c2ccccc2C(=O)N2CCOCC2)n1	-	-	-	-	-	-	.
N#Cc1ccccc1/C=N/Nc1nc(-c2ccccc2)c2cc(Cl)ccc2n1	-	-	50.1	-	-	-	34.2
C[C@@H](Oc1ccccc1)c1nnn(Cc2ccccc2)c1-c1c([C@@H](C)Oc2ccccc2)nnn1Cc1ccccc1	.	.	.	-	.	.	.
O=C(Oc1ccc(-c2cnc3ccccc3n2)cc1)c1ccc(Br)o1	-	-	47	-	-	-	24
COc1cccc(-c2cn3nc4c(nc3n2)CCCC4)c1	-	-	27	-	-	-	-
CC(=O)n1nc(-c2cccc(C)c2)nc1SCC(=O)Nc1ccccc1	-	-	19	-	-	-	-
CCOc1c2ccc(C(=O)N[C@H](C)C3CCCCC3)cc2nn1CC	-	-	-	-	-	-	.
O=C(NC1CC1)C1=COCCO1	-	-	-	-	-	-	.
Cc1ccc(C2=NOC(C)(c3nnc(-c4ccc(Cl)cc4)o3)C2)cc1 (centres undefined)	.	.	.	-	.	.	.
Cc1ccc(-c2nc3ccccc3s2)cc1NC(=O)c1cc(-n2cnnc2)ccc1Cl	-	-	29	.	-	-	-
CSc1nc2c(c(-c3ccccc3)c1C#N)CCC2	-	-	-	-	-	-	.
S=C(NCCSCc1ccc(Cl)cc1)Nc1ccccc1	-	-	-	.	-	-	.
COc1ccc2nc(SCC(=O)Nc3ccc4sc(C)nc4c3)c(C#N)cc2c1	-	-	-	-	-	-	.
COc1ccc2c(c1)CC/C(=C\C=C\c1ccccc1OC)C2=O	-	-	-	-	-	-	.
CC1CCCCN1C(=O)COC(=O)c1n[nH]c2ccccc12 (centres undefined)	-	-	-	-	-	-	.
CCCCCCCC(=O)Nc1ccc(C(=O)N/N=C/c2cccc([N+](=O)[O-])c2)cc1	-	-	33.6	-	-	-	-
